Data published in ChEMBL document CHEMBL1154778, “Synthesis and biological evaluation of C-5 methyl substituted 4-arylthio and 4-aryloxy-3-Iodopyridin-2(1H)-one type anti-HIV agents” (J Med Chem, 2009).

What was measured:
[1] = Selectivity index, ratio of CC50 for human MT4 cells to IC50 for HIV-1 LAI harboring wild type reverse transcriptase infected in human MT4 cells; format: functional
Method in brief: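 Cytotoxicity was measured in mock-infected MT4 cultures (30000 cells/well) given the same compound concentration range, run in parallel with the infected cultures for 5 days at 37 °C, 5% CO2, with MTT viability. CC50 was the concentration reducing viability by 50% versus the drug-free control. SI was CC50 divided by IC50 against HIV-1 LAI.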

[2] = system: Human immunodeficiency virus 1; experiment: Antiviral activity against HIV1 HXB2 harboring Y188L mutant reverse transcriptase infected in human MT4 cells after 5 days by MTT assay; format: functional, organism-based; settings: Human immunodeficiency virus 1, HXB2, MT4, 120 h
Method in brief: (§1)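 Mutant viruses were made by recombining the mutant PR-RT sequence into a PR-RT-deleted HIV-1 HXB2 proviral clone. MT4 cells were grown in RPMI 1640 with 10% FCS and antibiotics. Virus at 200 CCID50/well and 30000 cells/well were incubated with varied compound concentrations for 5 days at 37 °C, 5% CO2. MTT viability gave IC50, the concentration giving 50% infection versus the drug-free control.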

[3] = system: Human immunodeficiency virus 1; experiment: Antiviral activity against HIV1 HXB2 harboring K103N mutant reverse transcriptase infected in human MT4 cells after 5 days by MTT assay; format: functional, organism-based; settings: Human immunodeficiency virus 1, HXB2, MT4, 120 h; method in brief: as §1
[4] = system: Human immunodeficiency virus 1; experiment: Antiviral activity against HIV-1 LAI harboring wild type reverse transcriptase infected in human MT4 cells after 5 days by MTT assay; format: functional, organism-based; settings: Human immunodeficiency virus 1, LAI, MT4, 120 h
Method in brief: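 MT4 cells were kept in RPMI 1640 with 10% fetal calf serum and antibiotics at 37 °C, 5% CO2. A range of compound concentrations was incubated with HIV-1 LAI at 200 CCID50/well and 30000 MT4 cells/well for 5 days at 37 °C. Cell viability was read by MTT, and IC50 was the concentration giving 50% infection versus the drug-free control.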

[5] = system: Human immunodeficiency virus 1; experiment: Antiviral activity against HIV1 HXB2 harboring 227L and 106A mutant reverse transcriptase infected in human MT4 cells after 5 days by MTT assay; format: functional, organism-based; settings: Human immunodeficiency virus 1, HXB2, MT4, 120 h; method in brief: as §1
[6] = system: Human immunodeficiency virus 1; experiment: Antiviral activity against HIV1 HXB2 harboring Y181C mutant reverse transcriptase infected in human MT4 cells after 5 days by MTT assay; format: functional, organism-based; settings: Human immunodeficiency virus 1, HXB2, MT4, 120 h; method in brief: as §1
[7] = system: Human immunodeficiency virus 1; experiment: Antiviral activity against HIV1 HXB2 harboring 100I mutant reverse transcriptase infected in human MT4 cells after 5 days by MTT assay; format: functional, organism-based; settings: Human immunodeficiency virus 1, HXB2, MT4, 120 h; method in brief: as §1
[8] = system: Human immunodeficiency virus 1; experiment: Antiviral activity against HIV1 HXB2 harboring 227C mutant reverse transcriptase infected in human MT4 cells after 5 days by MTT assay; format: functional, organism-based; settings: Human immunodeficiency virus 1, HXB2, MT4, 120 h; method in brief: as §1
[9] = system: Human immunodeficiency virus 1; experiment: Antiviral activity against HIV1 HXB2 harboring K103N and Y181C mutant reverse transcriptase infected in human MT4 cells after 5 days by MTT assay; format: functional, organism-based; settings: Human immunodeficiency virus 1, HXB2, MT4, 120 h; method in brief: as §1
[10] = system: Human immunodeficiency virus 1; experiment: Antiviral activity against HIV1 HXB2 harboring 179E mutant reverse transcriptase infected in human MT4 cells after 5 days by MTT assay; format: functional, organism-based; settings: Human immunodeficiency virus 1, HXB2, MT4, 120 h; method in brief: as §1
[11] = system: Human immunodeficiency virus 1; experiment: Antiviral activity against HIV1 HXB2 harboring 138K mutant reverse transcriptase infected in human MT4 cells after 5 days by MTT assay; format: functional, organism-based; settings: Human immunodeficiency virus 1, HXB2, MT4, 120 h; method in brief: as §1
[12] = system: Human immunodeficiency virus 1; experiment: Antiviral activity against HIV1 HXB2 harboring 190S mutant reverse transcriptase infected in human MT4 cells after 5 days by MTT assay; format: functional, organism-based; settings: Human immunodeficiency virus 1, HXB2, MT4, 120 h; method in brief: as §1
[13] = system: Human immunodeficiency virus 1; experiment: Antiviral activity against HIV1 HXB2 harboring 190A mutant reverse transcriptase infected in human MT4 cells after 5 days by MTT assay; format: functional, organism-based; settings: Human immunodeficiency virus 1, HXB2, MT4, 120 h; method in brief: as §1
[14] = system: Human immunodeficiency virus 1; experiment: Antiviral activity against HIV1 HXB2 harboring 101E mutant reverse transcriptase infected in human MT4 cells after 5 days by MTT assay; format: functional, organism-based; settings: Human immunodeficiency virus 1, HXB2, MT4, 120 h; method in brief: as §1
[15] = system: Human immunodeficiency virus 1; experiment: Antiviral activity against HIV1 HXB2 harboring 106A mutant reverse transcriptase infected in human MT4 cells after 5 days by MTT assay; format: functional, organism-based; settings: Human immunodeficiency virus 1, HXB2, MT4, 120 h; method in brief: as §1

| SMILES | Ratio CC50/IC50 [1] | IC50 [2] [nM] | IC50 [3] [nM] | IC50 [4] [nM] | IC50 [5] [nM] | IC50 [6] [nM] | IC50 [7] [nM] | IC50 [8] [nM] | IC50 [9] [nM] | IC50 [10] [nM] | IC50 [11] [nM] | IC50 [12] [nM] | IC50 [13] [nM] | IC50 [14] [nM] | IC50 [15] [nM] |
| --- | --- | --- | --- | --- | --- | --- | --- | --- | --- | --- | --- | --- | --- | --- | --- |
| COCCSCc1c(C)[nH]c(=O)c(I)c1Oc1cc(C)cc(C)c1 | >50119 | 31.6 | 1.58 | 1.99 | 199 | 7.94 | 10 | 199 | – | – | – | – | – | – | – |
| Cc1ccnc2c1NC(=O)c1cccnc1N2C1CC1 [NEVIRAPINE] | – | 100000 | – | – | 163 | 10000 | – | 135 | 100000 | 195 | 51 | 44 | – | – | – |
| Cc1cc(C)cc(Oc2c(CN3CCCC(C#N)C3)c(C)[nH]c(=O)c2I)c1 (stereo unspecified) | 19953 | 199 | 6.3 | 3.98 | – | 31.6 | – | – | – | – | – | – | – | – | – |
| Cc1cc(C)cc(Oc2c(CN3CCOC(CC#N)C3)c(C)[nH]c(=O)c2I)c1 (stereo unspecified) | >15849 | 100 | 6.3 | 6.3 | – | 31.6 | – | – | – | – | – | – | – | – | – |
| Cc1cc(C)cc(Oc2c(CN3CCN(C(=O)c4ccco4)CC3)c(C)[nH]c(=O)c2I)c1 | 1585 | 158 | 25.1 | 10 | – | 125 | – | – | – | – | – | – | – | – | – |
| Cc1cc(C)cc(Sc2c(CN3CCOC(CCO)C3)c(C)[nH]c(=O)c2I)c1 (stereo unspecified) | 31623 | 199 | 1.58 | 1.58 | – | 31.6 | – | – | – | – | – | – | – | – | – |
| Cc1cc(C)cc(Oc2c(CN3CCSC3)c(C)[nH]c(=O)c2I)c1 | >15848 | 251 | 15.8 | 6.3 | – | 39.8 | – | – | – | – | – | – | – | – | – |
| Cc1cc(C)cc(Oc2c(CSCc3cccs3)c(C)[nH]c(=O)c2I)c1 | >39811 | 39.8 | 1 | 2.51 | – | 19.9 | – | – | – | – | – | – | – | – | – |
| Cc1cc(C)cc(Oc2c(CSC(C)C)c(C)[nH]c(=O)c2I)c1 | >19953 | 316 | 12.5 | 5 | – | 39.8 | – | – | – | – | – | – | – | – | – |
| COCCOCc1c(C)[nH]c(=O)c(I)c1Oc1cc(C)cc(C)c1 | >63096 | 158 | 50.1 | 1.58 | – | 10 | – | – | – | – | – | – | – | – | – |
| O=C1Nc2ccc(Cl)cc2[C@@](C#CC2CC2)(C(F)(F)F)O1 [EFAVIRENZ] | – | – | – | – | 25.1 | – | – | – | – | 5.01 | – | 251 | 10 | 6.3 | – |
| Cc1cc(C)cc(Oc2c(CSCc3ccccc3)c(C)[nH]c(=O)c2I)c1 | >15849 | 31.6 | 7.94 | 6.3 | – | 15.8 | – | – | – | – | – | – | – | – | – |
| Cc1cc(C)cc(Sc2c(Cn3nc(CC#N)nc3C)c(C)[nH]c(=O)c2I)c1 | >19953 | 199 | 25.1 | 5.01 | – | 39.8 | – | – | – | – | – | – | – | – | – |
| COC1CCN(Cc2c(C)[nH]c(=O)c(I)c2Sc2cc(C)cc(C)c2)CC1 | 10000 | 2000 | 12.5 | 3.98 | – | 199 | – | – | – | – | – | – | – | – | – |
| Cc1cc(C)cc(Sc2c(CN3CCOC(CC#N)C3)c(C)[nH]c(=O)c2I)c1 (stereo unspecified) | 25119 | 100 | 1 | 1.58 | – | 25.1 | – | – | – | – | – | – | – | – | – |
| Cc1cc(C)cc(Sc2c(CN3CCCCC3)c(C)[nH]c(=O)c2I)c1 | >15849 | 7940 | 31.6 | 6.3 | – | 794 | – | – | – | – | – | – | – | – | – |
| Cc1cc(C)cc(Oc2c(CSCc3cccc(C#N)c3)c(C)[nH]c(=O)c2I)c1 | 19953 | 794 | 1.58 | 3.16 | – | 6.3 | – | – | – | – | – | – | – | – | – |
| COCC1CCN(Cc2c(C)[nH]c(=O)c(I)c2Sc2cc(C)cc(C)c2)CC1 | 7943 | 3160 | 19.9 | 5.01 | – | 630 | – | – | – | – | – | – | – | – | – |
| CCOCc1c(C)[nH]c(=O)c(I)c1Oc1cc(C)cc(C)c1 | >158489 | 125 | 6.3 | 0.63 | – | 6.3 | – | – | – | – | – | – | – | – | – |
| Cc1cc(C)cc(Oc2c(-n3ccnc3C#N)c(C)[nH]c(=O)c2I)c1 | >15848 | 125 | 12.5 | 6.3 | – | 39.8 | – | – | – | – | – | – | – | – | – |
| Cc1cc(C)cc(Sc2c(Cn3cnc(C)c3C#N)c(C)[nH]c(=O)c2I)c1 | >79433 | 100 | 1.25 | 1.25 | – | 31.6 | – | – | – | – | – | – | – | – | – |
| CNC(=O)CSCc1c(C)[nH]c(=O)c(I)c1Oc1cc(C)cc(C)c1 | >60096 | 158 | 3.98 | 1.58 | – | 19.9 | – | – | – | – | – | – | – | – | – |
| Cc1cc(C)cc(Oc2c(COCCO)c(C)[nH]c(=O)c2I)c1 | >50119 | 501 | 39.8 | 1.99 | – | 31.6 | – | – | – | – | – | – | – | – | – |
| CCc1c(C)[nH]c(=O)c(N(C)C)c1Cc1cc(C)cc(C)c1 | 12589 | 251 | 31.6 | 7.94 | – | 100 | 50.1 | – | 794 | – | – | – | 63.1 | 15.8 | 39.8 |
| Cc1cc(C)cc(Oc2c(Cn3cncc3-c3ccccc3)c(C)[nH]c(=O)c2I)c1 | >15858 | 31.6 | 7.94 | 6.3 | – | 31.6 | – | – | – | – | – | – | – | – | – |
| Cc1cc(C)cc(Sc2c(CNC=O)c(C)[nH]c(=O)c2I)c1 | >79433 | 199 | 1.25 | 1.25 | – | 31.6 | – | – | – | – | – | – | – | – | – |
| Cc1cc(C)cc(Sc2c(CN(C)Cc3ccco3)c(C)[nH]c(=O)c2I)c1 | >15849 | 794 | 15.8 | 6.3 | – | 50.1 | – | – | – | – | – | – | – | – | – |
| Cc1cc(C)cc(Oc2c(Cn3cnc(C#N)c3C#N)c(C)[nH]c(=O)c2I)c1 | >10000 | 1000 | 31.6 | 10 | – | 199 | – | – | – | – | – | – | – | – | – |
| Cc1cc(C)cc(Oc2c(CSCC(C)C)c(C)[nH]c(=O)c2I)c1 | >12589 | 794 | 25.1 | 7.94 | – | 50.1 | – | – | – | – | – | – | – | – | – |
